Measured values: PMC3483416 (Archives of biochemistry and biophysics, 2012)
Where two headings read alike, the source gives them in different places.

Key:
[1] = Analytical light scattering; format: physicochemical; settings: for Mw (weighted-average molar mass): Superdex 200, 10°C; for P (population of species): integration of elution peak
Procedure, shortened: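 Full-length His-tagged human BclXL, 50 μM starting concentration, run on Superdex 200 SEC at 1 ml/min and 10 °C in 50 mM buffer (pH 4–10) with 100 mM NaCl, 1 mM EDTA and 5 mM β-mercaptoethanol. Inline triple-angle SLS, 90° DLS and refractive-index concentration detection. Mw, Mn and Rg from Zimm treatment; Rh from autocorrelation fit. Errors one SD, ≥3 independent runs.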

Near-UV CD of BclXL = format: physicochemical; settings: 30μM BclXL, 25°C
Procedure, shortened: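 Near-UV spectra recorded on 30 μM His-tagged full-length human BclXL in 50 mM acetate pH 4, phosphate pH 6, Tris pH 8 or CAPS pH 10. 25 °C; 10-mm quartz cuvette; 260–340 nm; 2-nm slit; 10 nm/min. Spectra normalized against buffer references. At least three repeats.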

ITC: binding = assay: ITC: binding
Procedure, shortened: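 25 × 10 μl injections of 50 μM full-length BclXL into a cell of 2 mM TOCL/DHPC bicelles (1:4 molar ratio, stirred 2 h at 37 °C in buffer). 25 °C; 50 mM buffer (acetate pH 4 to CAPS pH 10) with 100 mM NaCl, 1 mM EDTA and 5 mM β-mercaptoethanol. Buffer-titration heats subtracted. Kd and ΔH from a one-site fit; TΔS = ΔH − ΔG. ≥3 repeats.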

[2] = ANS fluorescence in the presence of BclXL; format: binding; settings: for ANS fluorescence enhancement: 5μM BclXL, excess ANS, excitation 375nm, 25 °C
Procedure, shortened: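 Full-length human BclXL (residues 1–233, N-His, E. coli-expressed, Ni-NTA purified) at 5 μM with excess ANS in 50 mM acetate pH 4, phosphate pH 6, Tris pH 8 or CAPS pH 10. 25 °C; excitation 375 nm; emission 400–600 nm; 2.5-nm bandwidths. ANS-alone background subtracted. Enhancement = (Φ−Φo)/Φo × 100%, where Φ is the integrated spectral area. At least three repeats.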

[3] = Acrylamide quenching of BclXL intrinsic fluorescence; format: physicochemical; settings: 5μM BclXL, excess acrylamide, 25 °C
Procedure, shortened: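 Intrinsic fluorescence quenching: 5 μM His-tagged full-length human BclXL with excess acrylamide in 50 mM acetate (pH 4), phosphate (pH 6), Tris (pH 8) or CAPS (pH 10). 25 °C, 10-mm cuvette; excitation 290 nm; emission 300–500 nm; 2.5-nm bandwidths. […] Q = (Φo−Φ)/Φo × 100% from integrated spectral areas. At least three repeats.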

Far-UV CD of BclXL = format: physicochemical; settings: 5μM BclXL, 25°C
Procedure, shortened: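 Far-UV spectra of 5 μM full-length human BclXL in 50 mM acetate (pH 4), phosphate (pH 6), Tris (pH 8) or CAPS (pH 10). 25 °C; 2-mm quartz cuvette; 190–250 nm; 2-nm slit; 10 nm/min scan. Buffer reference spectra subtracted. At least three repeats.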

[4] = format: physicochemical; settings: 50μM BclXL, 1°C/min
[5] = Dimer, pH 6, ± SD, n at least 3
[6] = Dimer, pH 8, ± SD, n at least 3
[7] = Dimer, pH 10, ± SD, n at least 3
[8] = Megamer, pH 4, ± SD, n at least 3
[9] = Monomer, pH 6, ± SD, n at least 3
[10] = Monomer, pH 8, ± SD, n at least 3
[11] = Multimer, pH 6, ± SD, n at least 3
[12] = Multimer, pH 8, ± SD, n at least 3
[13] = Multimer, pH 10, ± SD, n at least 3
[14] = Polymer, pH 6, ± SD, n at least 3
[15] = Polymer, pH 8, ± SD, n at least 3
[16] = Polymer, pH 10, ± SD, n at least 3

Substance: full-length BclXL: Full-length human BclXL (residues 1-233), N-terminal His-tag, expressed in Escherichia coli
- Mw (weighted-average molar mass) ([1]; Dimer, pH 6, phosphate, 50μM loaded, ± SD, n at least 3): 61 ± 3 kD
- P (population of species) ([1]; Dimer, pH 6): 11%
- Mn (number-average molar mass) [1, 5]: 59 ± 2 kD
- Mw/Mn [1, 5]: 1.02 ± 0.01
- Rh (weighted-average hydrodynamic radius) [1, 5]: 49 ± 4 Å
- Mw (weighted-average molar mass) ([1]; Dimer, pH 8, Tris, 50μM loaded, ± SD, n at least 3): 62 ± 4 kD
- P (population of species) ([1]; Dimer, pH 8): 5%
- Mn (number-average molar mass) [1, 6]: 61 ± 2 kD
- Mw/Mn [1, 6]: 1.01 ± 0.01
- Rh (weighted-average hydrodynamic radius) [1, 6]: 48 ± 2 Å
- Mw (weighted-average molar mass) ([1]; Dimer, pH 10, CAPS, 50μM loaded, ± SD, n at least 3): 61 ± 3 kD
- P (population of species) ([1]; Dimer, pH 10): 5%
- Mn (number-average molar mass) [1, 7]: 60 ± 3 kD
- Mw/Mn [1, 7]: 1.02 ± 0.01
- Rh (weighted-average hydrodynamic radius) [1, 7]: 49 ± 3 Å
- Mw (weighted-average molar mass) ([1]; Megamer, pH 4, acetate, 50μM loaded, ± SD, n at least 3): 33805 ± 2821 kD
- Mn (number-average molar mass) ([1]; Megamer, pH 4, 50μM loaded, 10°C, ± SD, n at least 3): 33085 ± 2623 kD
- P (population of species) ([1]; Megamer, pH 4): 100%
- Mw/Mn [1, 8]: 1.02 ± 0.01
- Rg (weighted-average radius of gyration) [1, 8]: 783 ± 86 Å
- Rg/Rh [1, 8]: 2.40 ± 0.16
- Rh (weighted-average hydrodynamic radius) [1, 8]: 324 ± 23 Å
- Mw (weighted-average molar mass) ([1]; Monomer, pH 6, phosphate, 50μM loaded, ± SD, n at least 3): 32 ± 2 kD
- P (population of species) ([1]; Monomer, pH 6): 31%
- Mn (number-average molar mass) [1, 9]: 31 ± 2 kD
- Mw/Mn [1, 9]: 1.01 ± 0.01
- Rh (weighted-average hydrodynamic radius) [1, 9]: 26 ± 1 Å
- Mw (weighted-average molar mass) ([1]; Monomer, pH 8, Tris, 50μM loaded, ± SD, n at least 3): 31 ± 1 kD
- P (population of species) ([1]; Monomer, pH 8): 7%
- Mn (number-average molar mass) [1, 10]: 30 ± 2 kD
- Mw/Mn [1, 10]: 1.00 ± 0.00
- Rh (weighted-average hydrodynamic radius) [1, 10]: 34 ± 2 Å
- Mw (weighted-average molar mass) ([1]; Monomer, pH 10, CAPS, 50μM loaded, ± SD, n at least 3): 31 ± 2 kD
- P (population of species) ([1]; Monomer, pH 10): 9%
- Mw (weighted-average molar mass) ([1]; Multimer, pH 6, phosphate, 50μM loaded, ± SD, n at least 3): 595 ± 45 kD
- P (population of species) ([1]; Multimer, pH 6): 37%
- Mn (number-average molar mass) [1, 11]: 577 ± 39 kD
- Mw/Mn [1, 11]: 1.03 ± 0.02
- Rg (weighted-average radius of gyration) [1, 11]: 141 ± 5 Å
- Rg/Rh [1, 11]: 1.47 ± 0.02
- Rh (weighted-average hydrodynamic radius) [1, 11]: 95 ± 3 Å
- Mw (weighted-average molar mass) ([1]; Multimer, pH 8, Tris, 50μM loaded, ± SD, n at least 3): 364 ± 32 kD
- P (population of species) ([1]; Multimer, pH 8): 51%
- Mn (number-average molar mass) [1, 12]: 325 ± 33 kD
- Mw/Mn [1, 12]: 1.11 ± 0.01
- Rg (weighted-average radius of gyration) [1, 12]: 98 ± 4 Å
- Rg/Rh [1, 12]: 1.08 ± 0.02
- Rh (weighted-average hydrodynamic radius) [1, 12]: 90 ± 2 Å
- Mw (weighted-average molar mass) ([1]; Multimer, pH 10, CAPS, 50μM loaded, ± SD, n at least 3): 461 ± 21 kD
- P (population of species) ([1]; Multimer, pH 10): 50%
- Mn (number-average molar mass) [1, 13]: 448 ± 23 kD
- Mw/Mn [1, 13]: 1.03 ± 0.01
- Rg (weighted-average radius of gyration) [1, 13]: 131 ± 5 Å
- Rg/Rh [1, 13]: 1.21 ± 0.01
- Rh (weighted-average hydrodynamic radius) [1, 13]: 108 ± 4 Å
- Mw (weighted-average molar mass) ([1]; Polymer, pH 6, phosphate, 50μM loaded, ± SD, n at least 3): 3521 ± 292 kD
- P (population of species) ([1]; Polymer, pH 6): 21%
- Mn (number-average molar mass) [1, 14]: 3101 ± 201 kD
- Mw/Mn [1, 14]: 1.13 ± 0.03
- Rg (weighted-average radius of gyration) [1, 14]: 230 ± 12 Å
- Rg/Rh [1, 14]: 1.22 ± 0.02
- Rh (weighted-average hydrodynamic radius) [1, 14]: 187 ± 9 Å
- Mw (weighted-average molar mass) ([1]; Polymer, pH 8, Tris, 50μM loaded, ± SD, n at least 3): 3729 ± 246 kD
- P (population of species) ([1]; Polymer, pH 8): 37%
- Mn (number-average molar mass) [1, 15]: 3226 ± 236 kD
- Mw/Mn [1, 15]: 1.15 ± 0.02
- Rg (weighted-average radius of gyration) [1, 15]: 218 ± 12 Å
- Rg/Rh [1, 15]: 1.15 ± 0.03
- Rh (weighted-average hydrodynamic radius) [1, 15]: 188 ± 11 Å
- Mw (weighted-average molar mass) ([1]; Polymer, pH 10, CAPS, 50μM loaded, ± SD, n at least 3): 3189 ± 229 kD
- P (population of species) ([1]; Polymer, pH 10): 36%
- Mn (number-average molar mass) [1, 16]: 3018 ± 212 kD
- Mw/Mn [1, 16]: 1.06 ± 0.02
- Rg (weighted-average radius of gyration) [1, 16]: 232 ± 13 Å
- Rg/Rh [1, 16]: 1.14 ± 0.02
- Rh (weighted-average hydrodynamic radius) [1, 16]: 202 ± 7 Å
- mass of megamer ([1]; acidic conditions (pH 4)): ~ 34,000 kD
- monomeric units in megadalton oligomer ([1]; acidic conditions (pH 4)): more than 1000 monomeric units
- Mw/Mn ([1]; megadalton oligomer, pH 4, text): < 1.05
- Mw/Mn ([1]; monomeric and dimeric forms): < 1.05
- Rg/Rh ([1]; multimer and polymer): > 1.05
- mass of monomer ([1]; pH 6 and higher): ~ 31 kD
- near-UV CD signal (Near-UV CD of BclXL; acidic pH (pH 4)): substantially attenuated
- near-UV CD signal (Near-UV CD of BclXL; alkaline conditions (pH 8 and 10)): also attenuated
- near-UV CD signal (Near-UV CD of BclXL; pH 6): strong near-UV CD signal
- TΔS (ITC: binding; pH 4, acetate, 25 °C, TΔS=ΔH-ΔG, ± SD, n at least 3): -224.8 ± 17.2 kJ/mol
- ΔH (ITC: binding; pH 4, acetate, 25 °C, ± SD, n at least 3): -263.6 ± 17.6 kJ/mol
- ΔG (ITC: binding; pH 4, acetate, 25 °C, ΔG=RTlnKd, ± SD, n at least 3): -38.7 ± 0.42 kJ/mol
- binding to TOCL/DHPC bicelles, in words (ITC: binding; pH 4-10): only under acidic conditions
- ANS emission maximum upon binding to BclXL ([2]; blue-shifted from 515nm in water): around 475 nm
- ANS fluorescence enhancement ([2]; pH 4): ~15 fold
- ANS fluorescence enhancement ([2]; pH 6): 2 fold
- ANS fluorescence enhancement ([2]; pH 8): about 5 fold
- ANS fluorescence enhancement ([2]; pH 10): about 5 fold
- fluorescence quenching by acrylamide vs pH [3]: optimal quenching occurs at pH 6
- intensity of far-UV spectrum (Far-UV CD of BclXL; pH 4-10): steadily increases with increasing pH
- far-UV CD band, first (Far-UV CD of BclXL; all pH conditions): around 208 nm
- far-UV CD band, second (Far-UV CD of BclXL; all pH conditions): ~222 nm
- melting temperature (no melting transition up to) ([4]; pH 4, 50mM buffer, 3atm): > 120 °C
- melting temperature (Tm), first transition ([4]; pH 6, attributed to dissociation of dimer into monomers): around 55 °C
- melting temperature (Tm), second transition ([4]; pH 6, attributed to unfolding of monomers): ~70 °C
- melting temperature (Tm), first transition ([4]; pH 10, dissociation of dimer into monomers): around 60 °C
- melting temperature (Tm), second transition ([4]; pH 10, unfolding of monomers): ~90 °C
